≈ marks a conversion by molar mass, not a printed value.
Key:
[1] = WHO-TDR: Cytotoxicity; type: toxicity, cell-based; details: human, MRC5 cells
Plasmodium falciparum K1 = test: WHO-TDR: Malaria; type: functional, organism-based, Homo sapiens; details: Erythrocyte
Method in brief: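 Following previously published standard procedures, with a reference drug serving as positive control, compounds were tested on the Plasmodium falciparum K1 strain inside human red blood cells. The 10,000-compound diverse set came from Life Chemicals after filtering for drug-likeness and reactive groups. Potency against the parasite appears as IC50.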

Trypanosoma cruzi = test: WHO-TDR: Chagas disease; type: functional, organism-based, Homo sapiens; details: MRC5
Method in brief: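 Intracellular amastigotes of the Trypanosoma cruzi Tulahuen CL2 beta-galactosidase strain, grown in MRC-5SV2 human lung fibroblast host cells, were tested in a whole-organism screen. The compounds came from a 10,000-member diverse Life Chemicals library that had been filtered for drug-likeness and reactive groups. Previously published standard procedures were followed, with a reference drug as positive control, and potency is reported as IC50.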

[2] = test system: Trypanosoma brucei brucei; test: WHO-TDR: Human African Trypanosomiasis (HAT); type: functional, organism-based; details: Squib-427
Method in brief: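 Bloodstream forms of the Trypanosoma brucei Squib 427 strain were tested in a whole-organism screen with a diverse library from Life Chemicals of 10,000 compounds. Before screening, the library was filtered for drug-likeness and for reactive groups. The assay used previously published standard procedures and included reference drugs as positive controls. Potency against the parasite is expressed as IC50.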

Leishmania infantum = test: WHO-TDR: Leishmaniasis; type: functional, organism-based, Mus musculus; details: Macrophage
Method in brief: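 Following previously published standard procedures, a whole-organism screen was run on Leishmania infantum MHOM/MA(BE)/67 amastigotes within murine peritoneal macrophages, with a reference drug as positive control. The 10,000 compounds tested formed a diverse Life Chemicals library filtered for drug-likeness and reactive groups. Potency against the parasite is reported as IC50.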

Schistosoma mansoni = test: WHO-TDR: Schistosomiasis; type: functional; design: concentration or dose not given beside the values
Method in brief: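 In this whole-organism assay, larval and/or adult worms of Schistosoma mansoni (Puerto Rican strain) were exposed to compounds from a diverse Life Chemicals library of 10,000 members. A reference drug served as positive control. Activity is stated as percent inhibition and IC50.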

Onchocerca ochengi = test: WHO-TDR: Onchocerciasis; type: functional; design: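 at 12.5 µM on microfilariae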
Method in brief: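 Microfilariae of Onchocerca ochengi or Onchocerca lienalis, animal pathogens standing in for the human parasite, were exposed to compounds in a whole-organism screen. The compounds came from a 10,000-compound diverse Life Chemicals library filtered for drug-likeness and reactive groups. Results are expressed as percent inhibition and IC50.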

Brugia malayi = test: WHO-TDR: Lymphatic Filariasis; type: functional; design: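 tested at 10 µM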
Method in brief: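 In a whole-organism assay, Brugia malayi microfilariae were screened against a diverse Life Chemicals library that had been filtered for drug-likeness and reactive groups. That library comprised 10,000 compounds. Activity is expressed as percent inhibition and as IC50.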

| Structure (SMILES) | IC50 [1] [µg/mL] | IC50 (Plasmodium falciparum K1) [µg/mL] | IC50 (Trypanosoma cruzi) [µg/mL] | IC50 [2] [µg/mL] | IC50 (Leishmania infantum) [µg/mL] | % Inhibition (Schistosoma mansoni) [%] | % Inhibition (Onchocerca ochengi) [%] | % Inhibition (Brugia malayi) [%] |
| --- | --- | --- | --- | --- | --- | --- | --- | --- |
| COc1cccc(C(=O)N(CCCn2ccnc2)c2nc3c(C)c(C)ccc3s2)c1OC | 3.15 (≈ 6.99 µM) | 1.28 (≈ 2.85 µM) | 0.648 (≈ 1.44 µM) | 1.34 (≈ 2.97 µM) | 4.73 (≈ 10.5 µM) | 0 | 100 | 0 |
| CS(=O)(=O)N1CCN(c2ccc(-c3ccccn3)nn2)CC1 | > 9.58 | > 9.58 | 0.22 (≈ 0.689 µM) | > 9.58 | > 9.58 | 0 | 0 | 0 |
| CC(CC(=O)N1CCC(Cc2ccccc2)CC1)CC1=Nc2ccccc2S(=O)(=O)N1 (centres undefined) | > 13.2 | > 13.2 | 6.58 (≈ 15 µM) | > 13.2 | > 13.2 | 0 | 100 | 0 |
| O=C(Cc1cccs1)N1CCN(c2nccn2-c2cccc(Cl)c2)CC1 | > 12.7 | 12 (≈ 31.1 µM) | 7.14 (≈ 18.5 µM) | 4.77 (≈ 12.3 µM) | 0.411 (≈ 1.06 µM) | 0 | 50 | 0 |
| O=C(CSc1ncc(CO)n1Cc1ccc(Cl)cc1)NCc1ccccc1Cl | > 13.1 | > 13.1 | 4.39 (≈ 10.1 µM) | 4.84 (≈ 11.1 µM) | > 13.1 | 0 | 100 | 25 |
| COc1ccc(-c2ccc(N3CCN(C(=O)c4c(F)cccc4F)CC3)nn2)cc1OC | > 13.2 | > 13.2 | > 13.2 | > 13.2 | 0.428 (≈ 0.972 µM) | 8.3 | 0 | 0 |
| COc1ccc2nc(-c3ccc(F)c(NC(=O)Cc4ccccc4)c3)cn2n1 | > 11.3 | > 11.3 | > 11.3 | > 11.3 | 0.366 (≈ 0.972 µM) | 25 | 0 | 0 |
| O=C(CC1CCCC1)N1CCN(c2ccc(-c3ccccn3)nn2)CC1 | 5.57 (≈ 15.9 µM) | 0.731 (≈ 2.08 µM) | 0.466 (≈ 1.33 µM) | 0.409 (≈ 1.16 µM) | 0.341 (≈ 0.97 µM) | 33.3 | 0 | 33.33 |
| COc1ccc(Cl)c2sc(N(CCCn3ccnc3)C(=O)c3cccc(F)c3)nc12 | 4.08 (≈ 9.16 µM) | 3.63 (≈ 8.15 µM) | 3.68 (≈ 8.27 µM) | 4.67 (≈ 10.5 µM) | > 14.4 | 0 | 100 | 0 |
| Cc1cc(C)c(S(=O)(=O)NCCNc2ccc(Nc3cccc(C)n3)nn2)c(C)c1 | 6.74 (≈ 15.8 µM) | 2.41 (≈ 5.65 µM) | 4.46 (≈ 10.5 µM) | 4.14 (≈ 9.71 µM) | 5.4 (≈ 12.7 µM) | 33.3 | 100 | 0 |
| CSc1ccc2nc(N(Cc3cccnc3)C(=O)c3ccc(C(=O)c4ccccc4)cc3)sc2c1 | > 14.9 | > 14.9 | 0.874 (≈ 1.76 µM) | > 14.9 | > 14.9 | 0 | 0 | 0 |
| CCn1nc(C(=O)Nc2nnc(-c3ccc4c(c3)CCCC4)o2)cc1C | > 10.5 | > 10.5 | > 10.5 | > 10.5 | > 10.5 | 16.7 | 100 | 0 |
| O=C(c1ccc(Br)o1)C1C(=O)N(c2ccccc2)N=C1c1ccccc1 (centres undefined) | > 12.3 | > 12.3 | 5.34 (≈ 13.1 µM) | 4.44 (≈ 10.8 µM) | > 12.3 | 0 | 100 | 0 |
| C/C=C/Cn1c(=O)c2c(nc3n(C(C)c4ccccc4)c(C)cn23)n(C)c1=O (centres undefined) | > 11.3 | 6.29 (≈ 16.7 µM) | 3.82 (≈ 10.1 µM) | 0.099 (≈ 0.262 µM) | > 11.3 | 0 | 0 | 20 |
| Cc1ccc(S(=O)(=O)N2CCC(C(=O)Nc3c(C(N)=O)oc4ccccc34)CC2)cc1 | > 13.2 | > 13.2 | > 13.2 | > 13.2 | > 13.2 | 0 | 100 | 0 |
| O=C(Nc1nnc(CCSc2ccccc2)o1)c1ccc(Cl)cc1 | 3.41 (≈ 9.49 µM) | > 10.8 | 3.77 (≈ 10.5 µM) | 3.49 (≈ 9.71 µM) | 3.49 (≈ 9.71 µM) | 0 | 100 | 0 |
| COc1cc(C)ccc1S(=O)(=O)NCCCn1nc(-c2ccc(F)cc2)ccc1=O | 10 (≈ 23.2 µM) | > 12.9 | > 12.9 | > 12.9 | > 12.9 | 0 | 100 | 0 |
| COc1ccc(OC)c2sc(N(CCCn3ccnc3)C(=O)COc3ccccc3)nc12 | 4.9 (≈ 10.8 µM) | 3.16 (≈ 6.98 µM) | 4.77 (≈ 10.5 µM) | 4.75 (≈ 10.5 µM) | > 14.7 | 0 | 100 | 0 |
| CS(=O)(=O)N1CCCCC1C(=O)Nc1nc(-c2nc3ccccc3s2)cs1 (centres undefined) | > 12.7 | > 12.7 | > 12.7 | > 12.7 | > 12.7 | 0 | 100 | 0 |
| CS(=O)(=O)c1ccccc1C(=O)Nc1nc(-c2cc3ccccc3o2)cs1 | 5.25 (≈ 13.2 µM) | > 12 | 4.3 (≈ 10.8 µM) | 4.02 (≈ 10.1 µM) | > 12 | 0 | 100 | 0 |
| O=C(Nc1ccc2c(c1)N(C(=O)C1CCCO1)CC2)c1ccco1 (centres undefined) | > 9.79 | > 9.79 | > 9.79 | > 9.79 | 0.317 (≈ 0.971 µM) | 0 | 0 | 0 |
| Cc1c(Cl)cccc1-n1c(-c2ccc(F)cc2)cn2c3c(=O)n(C)c(=O)n(C)c3nc12 | 6.43 (≈ 14.7 µM) | 2.97 (≈ 6.79 µM) | > 13.1 | 3.81 (≈ 8.7 µM) | 4.25 (≈ 9.71 µM) | 0 | 100 | 20 |
| CSc1cccc2sc(N3CCN(C(=O)c4ccccc4)CC3)nc12 | > 11.1 | > 11.1 | 4.19 (≈ 11.3 µM) | > 11.1 | > 11.1 | 0 | 100 | 0 |
| O=C(c1cccs1)N(CCCn1ccnc1)c1nc2c(F)cc(F)cc2s1 | 8.75 (≈ 21.6 µM) | 0.793 (≈ 1.96 µM) | 4.01 (≈ 9.91 µM) | 4.23 (≈ 10.5 µM) | > 13.2 | 0 | 100 | 0 |
| CS(=O)(=O)c1ccc2nc(N(Cc3cccnc3)C(=O)c3ccc4ccccc4c3)sc2c1 | > 14.2 | > 14.2 | 0.225 (≈ 0.475 µM) | > 14.2 | 4.6 (≈ 9.71 µM) | 0 | 0 | 0 |
| COc1cccc(-c2cc(CC(=O)NCCC(C)C)no2)c1 | > 9.07 | > 9.07 | > 9.07 | > 9.07 | > 9.07 | 0 | 100 | 0 |
| Cc1cc(C(=O)Nc2nnc(-c3ccc(Br)s3)o2)nn1C | 3.2 (≈ 8.68 µM) | > 11 | > 11 | > 11 | > 11 | 8.3 | 100 | 0 |
| CN(C1CC1)S(=O)(=O)c1ccc(C(=O)Nc2nnc(-c3ccc(Br)s3)o2)cc1 | 3.91 (≈ 8.09 µM) | > 14.5 | 4.76 (≈ 9.85 µM) | 4.75 (≈ 9.83 µM) | 4.69 (≈ 9.71 µM) | 0 | 100 | 0 |
| OCc1cnc(SCc2ccccc2)n1Cc1ccccc1 | > 9.31 | 9.31 (≈ 30 µM) | > 9.31 | > 9.31 | > 9.31 | 0 | 100 | 25 |
| CCOC(=O)N1CCN(C(=O)Nc2nc(CC(=O)Nc3ccc(F)c(F)c3)cs2)CC1 | > 13.6 | > 13.6 | > 13.6 | > 13.6 | > 13.6 |  | 100 | 20 |
